Experimental findings from ChEMBL document CHEMBL5252608, “Eremoxylarins D-J, Antibacterial Eremophilane Sesquiterpenes Discovered from an Endolichenic Strain of Xylaria hypoxylon” (J Nat Prod, 2023) are described below.

Data set [1] deals with Human coronavirus 229E. The data set is described as follows: Antiviral activity against HCoV-229E harboring luciferase reporter gene infected in human Huh-7 cells assessed as reduction in viral replication upto 50 uM pre-incubated for 1 hrs followed by replacement with fresh media for 6 hrs by renilla luciferase based luminometer analysis. The class given is functional, organism-based. The conditions noted are these: time 7.0 hrs. An outline of the steps:
(§1)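 Huh-7 or Huh-7/TMPRSS2 cells in DMEM GlutaMAX-I with 10% FBS. Inoculated with luciferase-reporter HCoV-229E at MOI 0.5 for 1 h at 37 °C with compound at increasing concentrations (highest 50 μM). Virus then replaced by compound-containing medium for 6 h. Lysed for Renilla luciferase luminescence, normalised to DMSO control. Triplicate measures, 3 independent experiments, mean ± SEM.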
(Reporter assays use an easily measured gene product as a stand-in for the process of interest.)

The test system of data set [2] is Human coronavirus 229E. The data set is described as follows: Antiviral activity against HCoV-229E harboring luciferase reporter gene infected in human Huh-7 cells expressing TMPRSS2 assessed as reduction in viral replication upto 50 uM pre-incubated for 1 hrs followed by replacement with fresh media for 6 hrs by renilla luciferase based luminometer analysis. The class given is functional, organism-based. Particulars: time 7.0 hrs. An outline of the steps: as §1

For data set [3], the system named is Human coronavirus 229E. The data set is described as follows: Antiviral activity against HCoV-229E harboring luciferase reporter gene infected in human Huh-7 cells assessed as reduction in viral replication pre-incubated for 1 hrs followed by replacement with fresh media for 6 hrs by renilla luciferase based luminometer analysis. The class given is functional, organism-based. An outline of the steps: as §1

The test system of data set [4] is Human coronavirus 229E. The data set is described as follows: Antiviral activity against HCoV-229E harboring luciferase reporter gene infected in human Huh-7 cells expressing TMPRSS2 assessed as reduction in viral replication pre-incubated for 1 hrs followed by replacement with fresh media for 6 hrs by renilla luciferase based luminometer analysis. It counts as functional, organism-based. The conditions noted are these: time 7.0 hrs. The gist of the method: as §1

Data set [5] is described as follows: Selectivity index, ratio of CC50 for human Huh-7 cells to IC50 for antiviral activity against HCoV-229E harboring luciferase reporter gene infected in human Huh-7 cells. It counts as toxicity, cell-based. The conditions noted are these: read-out: Ratio CC50/IC50. An outline of the steps: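 Huh-7 cells (6×10^4/well) seeded and held 16 h at 37 °C, 5% CO₂, then treated 24 h with increasing compound concentrations. MTS viability read as formazan absorbance at 490 nm; CC50 derived, 3 experiments. Ratio taken against IC50 from the luciferase-reporter HCoV-229E infection assay in Huh-7 cells (MOI 0.5, 1 h plus 6 h).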

Molecules are shown by their SMILES. Calls of active or inactive are those of the source. No cut-off for these calls is given here.

For `C=C(C=O)[C@H]1CC=C2[C@H](OC(=O)/C(C)=C/C=C/CCCCC)CC[C@H](C(=O)O)[C@@]2(C)C1`, the result in data set [1] and in data set [2] was inactive.
As for `C=C(C=O)[C@H]1CC=C2[C@H](OC(=O)/C(C)=C/CCCCCCC)CC[C@H](C(=O)O)[C@@]2(C)C1`, in data set [3], the concentration for half-maximal inhibition (IC50) was 18.1 µM. Besides, the outcome in data set [3] (time 7.0 hrs) and in data set [4] was Active. Further, the selectivity ratio in data set [5] was 2.57.

The IC50 is the midpoint of a concentration-inhibition curve.
